# Compound activity: PubChem, several laboratories
# Rows were chosen to be rich in hits. Some 5.6% of all compounds tested hit in one or more screens of this group.
# aDG glyco up – alpha-DG glycosylation activation. Pro5-aDG cells, alpha-DG glycosylation AlphaScreen (IIH6); 0% Pro5, 100% B10-LARGE cell signal. activation, % at 10 µM. 360,000 tested, 0.22% active;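 active means activation of at least 8% versus controls, or a plate z-score of at least 8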;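 further: Pro5 are CHO cells carrying HIG-tagged alpha-DG that lacks glycosylation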
# CHOP inhibitor – blocks CHOP induction under ER stress. CHO-K1 CHOP-promoter luciferase, tunicamycin-induced, 15-18 h. inhibition, % at 10 µM. 220,000 tested, 3.8% active. AID 2732;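 active means compounds that reduced the stress-induced luciferase reporter signal by more than about 70% of percent inhibition, limit read from the data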
# NR3A LBD binder – NR3A (human) ligand-binding domain modulation; NR3A LBD differential scanning fluorimetry, Tm shift; 0% = protein alone, 100% = glycine-bound protein; Tm shift relative to glycine control, % at 25 µM; 340,000 tested, 2.5% active; AID 1259313;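 active means melting temperature shift of at least 10% of the positive control shift, at one fixed dose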
# CHOP UPR activ – apoptotic UPR (CHOP) activation; activation, % at 10 µM; 330,000 tested, 0.34% active; CHO-CHOP luciferase reporter, luminescence; percent of tunicamycin response over DMSO baseline;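 active means at 10 µM dose, activation of 40% or more, normalized to positive control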
#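 Evaluation: % reporter activation, DMSO baseline versus tunicamycin full activation; System: CHO-CHOP luciferase reporter cell line; Input: 500 cells/well; Incubation: 6 h compound treatment, 37 °C; Measured by: Steady-Glo luciferase luminescence; Dosing: one dose, 10 µM in 0.5% DMSO; Buffer or medium: F12 medium, 10% FBS; Benchmarks: positive tunicamycin 10 µg/mL, negative DMSO alone.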
# MPTP block – permeability transition pore inhibition | isolated mouse mitochondria, Ca2+ swelling absorbance, 30 min | inhibition, % at 10 µM | 360,000 tested, 1.4% active | AID 602449;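 active means inhibition of 50% or more, scaled per plate between neutral and stimulator controls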
# UPR XBP1 act – activators of adaptive arm of unfolded protein response (XBP1). activation, % at 20 µM. CHO-XBP1 luciferase reporter, IRE1-XBP1 UPR activation, luminescence; percent of tunicamycin response, DMSO as zero. 330,000 tested, 0.33% active;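 active means versus positive control, 20 µM dose yields 30% or more activation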
#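 Material: CHO cell line with stable XBP1 luciferase reporter; buffer or medium: F12 medium containing 10% fetal bovine serum; compound: single point, 20 µM final compound, 1% DMSO; incubation: 6 h treatment, 37 °C; measured by: glow luminescence from Steady-Glo reagent; evaluation: activation, % of tunicamycin; control set: tunicamycin high, DMSO low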
# Numbers stand for hits; 0 = inactive; - = not tested or not shown; ! = not active in a repeat.
SMILES,aDG glyco up,CHOP inhibitor,NR3A LBD binder,CHOP UPR activ,MPTP block,UPR XBP1 act
O=[N+]([O-])c1cccc(N/N=C/c2ccc(N3CCOCC3)cc2)c1,0,-,22,0,0,0
COc1ccc(-c2noc(CCC(=O)Nc3ccc(C)c(C)c3)n2)cc1,0,0,0,0,0,0
CCOC(=O)c1ccc(S(=O)(=O)NNC(=O)Cc2csc(C)n2)cc1,0,-,0,0,0,0
O=C(OCC(=O)N1CCc2ccccc21)c1ccncc1,0,-,0,0,0,0
CCOC(=O)Cc1csc(NC(=O)Nc2ccc(C)cc2)n1,0,0,14,0,0,0
Cc1ccc(Cl)c(NC(=O)COC(=O)c2nn(-c3ccccc3)cc2O)c1Cl,0,-,0,0,0,0
Cc1ccc(-c2nnc(-c3cccc(NC(=O)c4cccs4)c3)o2)cc1,0,0,19.5,0,0,0
O=C1c2ccccc2C(=O)N1CCCCc1cn(C[C@H]2CC[C@@H]([C@@H]3CC[C@H](Cn4cc(CCCCN5C(=O)c6ccccc6C5=O)nn4)O3)O2)nn1,0,-,0,0,0,0
COc1cc2c(cc1NC(=O)CN(C)Cc1nc3ccccc3c(=O)[nH]1)oc1ccccc12,0,74,0,0,0,0
COc1cccc(C2c3c(-c4cc(Cl)c(C)cc4O)n[nH]c3C(=O)N2Cc2cccnc2)c1 (stereo not given),0,75.3,0,0,0,0
COc1ccc(Nc2nc(NC(C)(C)C)nc(N3CCCC3)n2)c(OC)c1,0,83.7,0,0,0,0
O=C(Cn1ncc(Cl)c(Cl)c1=O)Nc1ccc2c(c1)OCO2,0,-,0,0,0,0
CCN(C[C@H]1N[C@@](Cc2ccccc2)(C(=O)OC)[C@H]2C(=O)N(C)C(=O)[C@@H]12)C(=O)C1CCCCC1,0,-,0,0,0,0
CC(=O)Cc1nsc(NC(=O)c2cn(-c3ccccc3)nc2-c2ccc(Br)cc2)n1,0,0,31,0,0,0
NS(=O)(=O)c1ccc(NC(=S)Nc2ccc(S(=O)(=O)N3CCCC3)cc2)cc1,0,0,0,0,0,0
CCOC(=O)c1c(OCC)[nH]c2ccc(O)cc12,0,72.5,0,0,0,0
CS(=O)(=O)c1ccc2nc(NC(=O)c3ccccc3Cl)sc2c1,0,-,0,0,0,0
Cc1ccc(C(=O)OCC(=O)c2c(N)n(C)c(=O)n(C)c2=O)cc1S(=O)(=O)N1CCCCC1,0,0,10,0,0,0
O=C(CCl)N=c1sccn1Cc1ccc(Cl)cc1Cl,0,0,0,42.0,0,0
COC(=O)c1sc(NC(=S)NNC(=O)c2c(Br)c(C)nn2C)c(C(=O)OC)c1C,0,-,12,0,0,0
Cc1ccc(-c2nc(CN3CCN(C(=O)C4CCCO4)CC3)cs2)cc1 (stereo not given),0,-,11.1,0,0,0
O=C(Nc1ccc(F)cc1)C(c1ccnc2ccccc12)N1CCN(C(=O)c2ccco2)CC1 (stereo not given),0,-,-,-,0,-
COc1cccc2sc(Nc3nc4ccc(NC(C)=O)cc4s3)nc12,0,0,31,-,0,-
CCCCCCC1CC(CCC(=O)Nc2ccc([N+](=O)[O-])cc2)C(=O)O1 (stereo not given),0,84,0,0,0,0
Cc1ccc(C(=O)Oc2ccc([N+](=O)[O-])cc2)cc1S(=O)(=O)N1CCCCCC1,0,0,13,0,0,0
SMILES,aDG glyco up,CHOP inhibitor,NR3A LBD binder,CHOP UPR activ,MPTP block,UPR XBP1 act
CC(=O)c1cccc(NC(=O)/C=C/c2ccc(S(=O)(=O)N3CCOCC3)cc2)c1,0,-,0,0,0,0
CCOC(=O)c1sc(NC(=O)c2ccc(Cl)s2)cc1C,0,0,18.4,0,0,0
C=CCc1cccc(/C=N/NC(=O)CNc2ccccc2OC)c1O,0,89,13,0,0,0
O=C(O)c1ccccc1OC(C(=O)Nc1cc(Cl)cc(Cl)c1)c1ccccc1 (stereo not given),0,-,23,0,0,0
Cc1ccc(C(=O)NC(=S)Nc2cccc(NC(=O)c3ccccc3)c2)cc1[N+](=O)[O-],0,0,19,0,0,0
CCCSc1cc(NCCOC(C)=O)c([N+](=O)[O-])c2nonc12,0,0,13,0,0,0
CC(C)S(=O)(=O)c1nsc2nc(=O)c(/C=C3\C=Nc4ccccc43)c(N)n12,0,0,23,0,0,0
Nc1ccc(-c2nc3ccc([N+](=O)[O-])cc3[nH]2)cc1,0,0,25,0,0,0
COc1ccc(C=C2SC(=O)NC2=O)cc1OC,0,-,16,-,0,-
CC(C)(C)NC(=O)C1(C)CCC(=O)N1C1CC1 (stereo not given),0,-,-,-,0,-
CCOC(=O)C1(CCc2ccccc2)CCN(C(=O)c2cnc(C)cn2)CC1,0,0,0,0,0,0
COc1cccc(NC(=O)CN(C)C(=O)c2c(C)noc2C)c1,0,-,0,0,0,0
O=C1NCCNC1c1ccccc1 (stereo not given),0,-,0,-,0,-
Cc1ccc(C(=O)OC(C)C(=O)N(C)C2CCCCC2)cc1S(=O)(=O)N1CCCCC1 (stereo not given),0,-,0,0,0,0
O=C(CSc1nnc(-c2ccco2)o1)N1CCCCC1,0,-,0,0,0,0
c1ccc(Nc2nc3ccccc3n3nnnc23)cc1,0,0,0,0,0,0
O=c1[nH]c2ccc(Cl)cc2c(=O)n1Cc1ccco1,0,81,0,0,0,0
COc1ccc(N/C=C2\CCc3ccccc3C2=O)cc1,0,83,0,0,0,0
CCOC(=O)Cc1csc(NC(=O)Nc2cccc(OC)c2)n1,0,0,14,0,0,0
N#C/C(=N\Nc1ccc(S(=O)(=O)N2CCOCC2)cc1)C(N)=S,0,0,0,0,0,0
CC(C)CC(=O)n1sc(NC(=O)c2ccccc2)nc1=O,0,0,0,0,0,0
C=CCN1C(=O)c2ccc(C(=O)OCC(=O)Nc3ccc(S(N)(=O)=O)cc3)cc2C1=O,0,-,17,0,0,0
CCN1C(=O)C(F)(CC)C(=O)c2ccccc21 (stereo not given),0,0,13,0,0,0
CCOC(=O)C1=C(c2ccccc2)NC(SCC(=O)Nc2ccc(C)cc2)=C(C#N)C1c1ccco1 (stereo not given),0,94,0,0,0,0
Nc1nonc1-n1nnc(C(=O)N/N=C/c2ccc(OCc3ccccc3)cc2)c1COc1ccc(F)cc1,0,0,19,0,0,0
O=C(O)c1cc(S(=O)(=O)Nc2ccc(N3CCCCC3)cc2)ccc1Cl,0,0,0,0,0,0
CCCCNC(=O)Oc1cc(CCl)on1,-,0,-,0,-,0
COc1cccc(NC(=O)CN(C)C(=O)c2c(C)nn(CC(C)C)c2Cl)c1,0,-,0,0,0,0
CCOC(=O)N1CCN(C(=O)CNS(=O)(=O)c2c(C)cc(C)cc2C)CC1,0,-,0,0,0,0
Oc1ccccc1-c1nnc(-c2ccc(C(F)(F)F)cc2)o1,0,0,0,0,0,0
